ChEMBL document CHEMBL5260840 (J Med Chem, 2019)

Assays:
A204 = experiment: Antiproliferative activity against human A204 cells assessed as inhibition of cell growth incubated for 7 days by CellTiterGlo assay; type: functional, cell-based; settings: A204, 168 h
EOL1 = experiment: Antiproliferative activity against human EOL1 cells assessed as inhibition of cell growth incubated for 7 days by CellTiterGlo assay; type: functional, cell-based; settings: EOL1, 168 h
[1] = target: T1, von Hippel-Lindau disease tumor suppressor/Bromodomain-containing protein 7 (Homo sapiens) (UniProt Q9NPI1+P40337); experiment: PROTAC activity at VHL/BRD7 in human HeLa cells assessed as remaining BRD7 protein level at 1 uM incubated for 4 hrs by Western blot analysis relative to control; type: cell-based
[2] = target: T2, von Hippel-Lindau disease tumor suppressor/Bromodomain-containing protein 9 (Homo sapiens) (UniProt Q9H8M2+P40337); experiment: PROTAC activity at VHL/BRD9 in human Ri-1 cells assessed as remaining BRD9 protein level at 1 uM incubated for 2 hrs by Western blot analysis relative to control; type: cell-based
Method in brief: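 Ri-1 cells exposed to compound for the stated time before harvest; BRD9, BRD7 and β-actin measured by Western blot, band intensities quantified and set against DMSO-treated control.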

[3] = target: T1, von Hippel-Lindau disease tumor suppressor/Bromodomain-containing protein 7 (Homo sapiens); experiment: PROTAC activity at VHL/BRD7 in human Ri-1 cells assessed as remaining BRD7 protein level at 1 uM incubated for 2 hrs by Western blot analysis relative to control; type: cell-based
[4] = target: T2, von Hippel-Lindau disease tumor suppressor/Bromodomain-containing protein 9 (Homo sapiens); experiment: PROTAC activity at VHL/BRD9 in human HeLa cells assessed as remaining BRD9 protein level at 1 uM incubated for 16 hrs by Western blot analysis relative to control; type: cell-based
Method in brief: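 HeLa cells treated with compound for the stated time before harvest; BRD9, BRD7 and β-actin detected by Western blot with β-actin loading control; band intensities quantified.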

[5] = target: T1, von Hippel-Lindau disease tumor suppressor/Bromodomain-containing protein 7 (Homo sapiens); experiment: PROTAC activity at VHL/BRD7 in human HeLa cells assessed as remaining BRD7 protein level at 1 uM incubated for 16 hrs by Western blot analysis relative to control; type: cell-based
[6] = target: T3, Protein cereblon/Bromodomain-containing protein 9 (Homo sapiens) (UniProt Q9H8M2+Q96SW2); experiment: PROTAC activity at CRBN/BRD9 in human HeLa cells assessed as remaining BRD9 protein level at 1 uM incubated for 4 hrs by Western blot analysis relative to control; type: cell-based
Method in brief: (§1)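 Cells given 1 µM compound before harvest: HeLa 4 h, RI-1 2 h and 8 h. BRD9, BRD7 and β-actin detected by Western blot; band intensities quantified.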

[7] = target: T3, Protein cereblon/Bromodomain-containing protein 9 (Homo sapiens); experiment: PROTAC activity at CRBN/BRD9 in human HeLa cells assessed as remaining BRD9 protein level at 1 uM incubated for 16 hrs by Western blot analysis relative to control; type: cell-based
Method in brief: (§2)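 HeLa cells given 1 µM compound for 16 h before harvest. BRD9, BRD7 and β-actin detected by Western blot; band intensities quantified.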

[8] = target: T4, Protein cereblon/Bromodomain-containing protein 7 (Homo sapiens) (UniProt Q9NPI1+Q96SW2); experiment: PROTAC activity at CRBN/BRD7 in human HeLa cells assessed as remaining BRD7 protein level at 1 uM incubated for 4 hrs by Western blot analysis relative to control; type: cell-based; method in brief: as §1
[9] = target: T4, Protein cereblon/Bromodomain-containing protein 7 (Homo sapiens); experiment: PROTAC activity at CRBN/BRD7 in human HeLa cells assessed as remaining BRD7 protein level at 1 uM incubated for 16 hrs by Western blot analysis relative to control; type: cell-based; method in brief: as §2

T1 sequence (P40337 whole entry, looked up): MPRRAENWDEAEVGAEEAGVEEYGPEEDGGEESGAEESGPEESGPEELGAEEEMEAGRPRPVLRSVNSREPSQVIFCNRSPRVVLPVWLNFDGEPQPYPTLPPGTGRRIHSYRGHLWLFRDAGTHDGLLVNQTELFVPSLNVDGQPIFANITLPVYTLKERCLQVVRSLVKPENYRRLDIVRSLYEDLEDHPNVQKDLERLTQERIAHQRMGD
T1 sequence (Q9NPI1 whole entry, looked up): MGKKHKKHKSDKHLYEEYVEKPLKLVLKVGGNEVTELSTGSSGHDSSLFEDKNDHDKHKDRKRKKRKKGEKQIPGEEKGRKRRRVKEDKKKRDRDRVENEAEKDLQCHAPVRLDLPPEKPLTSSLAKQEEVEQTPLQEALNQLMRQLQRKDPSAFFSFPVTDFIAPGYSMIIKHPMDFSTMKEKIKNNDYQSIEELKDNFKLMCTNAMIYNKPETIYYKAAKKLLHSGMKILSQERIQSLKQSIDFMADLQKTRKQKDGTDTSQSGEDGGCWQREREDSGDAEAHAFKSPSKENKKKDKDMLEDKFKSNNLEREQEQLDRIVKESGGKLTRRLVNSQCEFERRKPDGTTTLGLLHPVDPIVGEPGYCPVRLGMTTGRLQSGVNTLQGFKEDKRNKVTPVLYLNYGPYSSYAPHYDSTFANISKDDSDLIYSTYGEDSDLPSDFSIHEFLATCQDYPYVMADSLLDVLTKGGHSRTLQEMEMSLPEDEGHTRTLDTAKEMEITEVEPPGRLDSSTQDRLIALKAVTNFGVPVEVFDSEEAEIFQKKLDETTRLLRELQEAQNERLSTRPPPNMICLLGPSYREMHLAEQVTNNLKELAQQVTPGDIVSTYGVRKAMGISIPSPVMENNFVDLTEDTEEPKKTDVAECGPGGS
T2 sequence (P40337 whole entry, looked up): as the sequence (P40337 whole entry, looked up) above
T2 sequence (Q9H8M2 whole entry, looked up): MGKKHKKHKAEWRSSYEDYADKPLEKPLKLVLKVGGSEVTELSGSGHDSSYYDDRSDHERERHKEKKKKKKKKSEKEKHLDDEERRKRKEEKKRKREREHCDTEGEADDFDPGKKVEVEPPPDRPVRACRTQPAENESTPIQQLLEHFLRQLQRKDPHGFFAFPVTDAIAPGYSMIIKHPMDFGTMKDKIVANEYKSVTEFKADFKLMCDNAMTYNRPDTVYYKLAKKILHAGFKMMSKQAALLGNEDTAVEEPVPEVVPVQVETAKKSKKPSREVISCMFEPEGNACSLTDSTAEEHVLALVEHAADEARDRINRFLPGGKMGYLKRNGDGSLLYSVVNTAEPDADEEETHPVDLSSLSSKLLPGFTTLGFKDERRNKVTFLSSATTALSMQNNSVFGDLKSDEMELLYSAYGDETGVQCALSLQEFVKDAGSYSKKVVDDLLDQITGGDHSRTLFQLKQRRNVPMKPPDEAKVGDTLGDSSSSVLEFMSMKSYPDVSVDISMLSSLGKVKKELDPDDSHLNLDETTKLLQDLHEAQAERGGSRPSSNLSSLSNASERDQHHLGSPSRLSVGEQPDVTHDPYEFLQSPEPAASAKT
T3 sequence (Q96SW2 whole entry, looked up): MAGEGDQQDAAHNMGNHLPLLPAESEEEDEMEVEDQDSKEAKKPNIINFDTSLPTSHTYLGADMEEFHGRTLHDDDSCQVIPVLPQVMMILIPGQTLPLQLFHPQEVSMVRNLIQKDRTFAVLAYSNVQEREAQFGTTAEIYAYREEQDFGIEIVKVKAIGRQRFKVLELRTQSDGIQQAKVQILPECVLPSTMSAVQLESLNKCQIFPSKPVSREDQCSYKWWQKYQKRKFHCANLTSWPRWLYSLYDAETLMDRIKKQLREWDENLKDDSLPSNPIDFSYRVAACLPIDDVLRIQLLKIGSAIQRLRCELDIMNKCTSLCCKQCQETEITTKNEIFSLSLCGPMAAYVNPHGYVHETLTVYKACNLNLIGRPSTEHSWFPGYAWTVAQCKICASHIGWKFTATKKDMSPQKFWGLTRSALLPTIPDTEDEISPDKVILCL
T3 sequence (Q9H8M2 whole entry, looked up): as the sequence (Q9H8M2 whole entry, looked up) above
T4 sequence (Q96SW2 whole entry, looked up): as the sequence (Q96SW2 whole entry, looked up) above
T4 sequence (Q9NPI1 whole entry, looked up): as the sequence (Q9NPI1 whole entry, looked up) above

SMILES	Activity [1] [%]	Activity [2] [%]	Activity [3] [%]	Activity [4] [%]	Activity [5] [%]	also measured
COc1cc(-c2cn(C)c(=O)c3cnccc23)cc(OC)c1CN(C)CC(=O)NCCOCCOCCNc1cccc2c1C(=O)N(C1CCC(=O)NC1=O)C2=O (configuration not stated)	–	–	–	–	–	IC50 (A204): 0.0898 µM; IC50 (EOL1): 0.00487 µM
COc1cc(-c2cn(C)c(=O)c3cnccc23)cc(OC)c1CN1CC(NC(=O)CCCCOc2cc(-c3scnc3C)ccc2CNC(=O)[C@@H]2C[C@@H](O)CN2C(=O)[C@@H](NC(=O)C2(F)CC2)C(C)(C)C)C1	25	68	70	–	–	–
COc1cc(-c2cn(C)c(=O)c3cnccc23)c(OC)cc1CN1CC(NC(=O)COCCOCCOCCOc2cc(-c3scnc3C)ccc2CNC(=O)[C@@H]2C[C@@H](O)CN2C(=O)[C@@H](NC(=O)C2(F)CC2)C(C)(C)C)C1	138	95	85	–	–	–
COc1cc(-c2cn(C)c(=O)c3cnccc23)cc(OC)c1CN1CCN(C(=O)COCCOCCOCN[C@H](C(=O)N2C[C@H](O)C[C@H]2C(=O)NCc2ccc(-c3scnc3C)cc2)C(C)(C)C)CC1	–	–	–	73	113	–
COc1cc(-c2cn(C)c(=O)c3cnccc23)cc(OC)c1CN1CCN(CCCCCOCCOc2cc(-c3scnc3C)ccc2CNC(=O)[C@@H]2C[C@@H](O)CN2C(=O)[C@@H](NC(=O)C2(F)CC2)C(C)(C)C)CC1	98	69	83	–	–	–
COc1cc(-c2cn(C)c(=O)c3cnccc23)cc(OC)c1CN1CC(NC(=O)COCCOCCOc2cc(-c3scnc3C)ccc2CNC(=O)[C@@H]2C[C@@H](O)CN2C(=O)[C@@H](NC(=O)C2(F)CC2)C(C)(C)C)C1	53	95	92	–	–	–
COc1cc(-c2cn(C)c(=O)c3cnccc23)cc(OC)c1CN1CC(NC(=O)COCCOCCOCCOc2cc(-c3scnc3C)ccc2CNC(=O)[C@@H]2C[C@@H](O)CN2C(=O)[C@@H](NC(=O)C2(F)CC2)C(C)(C)C)C1	103	89	98	–	–	–
COc1cc(-c2cn(C)c(=O)c3cnccc23)cc(OC)c1CN1CC(NC(=O)CCCCOCCOc2cc(-c3scnc3C)ccc2CNC(=O)[C@@H]2C[C@@H](O)CN2C(=O)[C@@H](NC(=O)C2(F)CC2)C(C)(C)C)C1	31	92	106	–	–	–
COc1cc(-c2cn(C)c(=O)c3cnccc23)cc(OC)c1CN1CCN(CCOCCOCCOCCOCC(=O)NCCNc2cccc3c2C(=O)N(C2CCC(=O)NC2=O)C3=O)CC1 (configuration not stated)	–	–	–	–	–	Activity [6]: 19%; Activity [7]: 11%; Activity [8]: 106%; Activity [9]: 94%
COc1cc(-c2cn(C)c(=O)c3cnccc23)c(OC)cc1CN1CCN(CCOCCOCCOc2cc(-c3scnc3C)ccc2CNC(=O)[C@@H]2C[C@@H](O)CN2C(=O)[C@@H](NC(=O)C2(F)CC2)C(C)(C)C)CC1	126	125	149	–	–	–
COc1cc(-c2cn(C)c(=O)c3cnccc23)c(OC)cc1CN1CC(NC(=O)CCCCOCCOc2cc(-c3scnc3C)ccc2CNC(=O)[C@@H]2C[C@@H](O)CN2C(=O)[C@@H](NC(=O)C2(F)CC2)C(C)(C)C)C1	250	94	97	–	–	–

The next lines start with results.

Activity [1] [%]	Activity [2] [%]	Activity [3] [%]	Activity [4] [%]	Activity [5] [%]	SMILES	also measured
88	–	–	63	187	COc1cc(-c2cn(C)c(=O)c3cnccc23)cc(OC)c1CN1CCN(CCOCCOCCOc2cc(-c3scnc3C)ccc2CNC(=O)[C@@H]2C[C@@H](O)CN2C(=O)[C@@H](NC(=O)C2(C#N)CC2)C(C)(C)C)CC1	–
104	–	–	112	54	COc1cc(-c2cn(C)c(=O)c3cnccc23)cc(OC)c1CN1CCN(CCOCCOCCOCCOCCOCC(=O)N[C@H](C(=O)N2C[C@H](O)C[C@H]2C(=O)NCc2ccc(-c3scnc3C)cc2)C(C)(C)C)CC1	–
110	–	–	97	163	COc1cc(-c2cn(C)c(=O)c3cnccc23)cc(OC)c1CN1CCN(CCOCCOCCOCCOCCOc2cc(-c3scnc3C)ccc2CNC(=O)[C@@H]2C[C@@H](O)CN2C(=O)[C@@H](NC(=O)C2(F)CC2)C(C)(C)C)CC1	–
89	–	–	98	124	COc1cc(-c2cn(C)c(=O)c3cnccc23)cc(OC)c1CN1CCN(CCOCCOCCOCCOCCOc2cc(-c3scnc3C)ccc2CNC(=O)[C@@H]2C[C@@H](O)CN2C(=O)[C@@H](NC(=O)C2(C#N)CC2)C(C)(C)C)CC1	–
206	127	134	–	–	COc1cc(-c2cn(C)c(=O)c3cnccc23)c(OC)cc1CN1CCN(CCOCCOCCOCCOc2cc(-c3scnc3C)ccc2CNC(=O)[C@@H]2C[C@@H](O)CN2C(=O)[C@@H](NC(=O)C2(F)CC2)C(C)(C)C)CC1	–
